We go through 27 molecules from ChEMBL document CHEMBL2424587, “Antiproliferative activity of abietane diterpenoids against human tumor cells” (J Nat Prod, 2013).

Common to all, as to type: functional, cell-based
The subject of experiment [1] is SK-MEL-1. The experiment in a line: Cytotoxicity against human SK-MEL-1 cells after 72 hrs by MTT assay. To be noted: SK-MEL-1, 72 h. The method in brief: (§1)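 MTT assay: 1 × 10^4 exponentially growing cells per well incubated 72 h over a range of compound concentrations; MTT 0.5 mg/mL for 4 h at 37 °C, then 10% SDS in 0.05 M HCl overnight at room temperature in the dark; absorbance at 570 nm. Leukemia and SK-MEL-1 lines grown in RPMI 1640, MCF-7 in DMEM, both with 10% heat-inactivated FBS. IC50 given as mean ± SEM of 3–5 independent experiments, each in triplicate.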
(Tetrazolium assays rely on reduction of a dye to a coloured formazan, in cell work by metabolically active cells.)

The test system of experiment [2] is MCF7. The experiment can be described thus: Cytotoxicity against human MCF7 cells after 72 hrs by MTT assay. As to conditions: MCF7, 72 h. In short, it runs like this: as §1
The test system of experiment [3] is MOLT-3. The experiment can be described thus: Cytotoxicity against human MOLT3 cells after 72 hrs by MTT assay. To be noted: MOLT-3, 72 h. In short, it runs like this: as §1
Experiment [4] concerns U-937. The experiment in a line: Cytotoxicity against human U937 cells after 72 hrs by MTT assay. As to conditions: U-937, 72 h. In short, it runs like this: as §1
For experiment [5], the system named is HL-60. The experiment in a line: Cytotoxicity against human HL60 cells after 72 hrs by MTT assay. To be noted: HL-60, 72 h. The method in brief: as §1

Regarding `CCC(=O)OC/C=C(\C)C[C@@H](O)[C@@]1(C)[C@H](C)CC=C2[C@@H]1CCCC2(C)C`, the half-inhibitory concentration (IC50) in experiment [1] was above 30 µM; in experiment [2] it was above 30 µM; in experiment [3], above 30 µM; in experiment [4] it was 24.7 µM; in experiment [5], above 30 µM.

As for `CC(C)C1=CC2=CC(=O)[C@H]3C(C)(C)CCC[C@]3(C)C2=C(O)C1=O` [TAXODIONE], the IC50 in experiment [1] was 9.6 µM; in experiment [2], above 30 µM; in experiment [3] it was 1.8 µM; in experiment [4], 3 µM; in experiment [5] it was 4.8 µM.

Consider `CC(=O)Oc1c(C(C)C)cc2c(c1OC(C)=O)[C@@]1(C)CCCC(C)(C)C1=C(O)C2=O`, for which the IC50 in experiment [1] was 24.1 µM; in experiment [2] it was above 30 µM; in experiment [3], 13.4 µM; in experiment [4], 8.4 µM; in experiment [5], 11.5 µM.

As for `CC(=O)O[C@H]1C2=C(C(=O)C(O)=C(C(C)C)C2=O)[C@@]2(C)CCCC(C)(C)[C@@H]2[C@@H]1O`, the IC50 was 29.1 µM in experiment [1]; 6.8 µM in experiment [2]; 12.7 µM in experiment [3]; 13.7 µM in experiment [4]; 25.4 µM in experiment [5].

In the case of `COc1c(O)c2c(c(O)c1C(C)C)C(=O)C[C@H]1C(C)=C(C)C(=O)C[C@]21C`, the IC50 in experiment [1], in experiment [2], in experiment [3], in experiment [4] and in experiment [5] was above 30 µM throughout.

Take `CCCC(=O)O[C@@H]1[C@@H](OC(C)=O)C2=C(C(=O)C(O)=C(C(C)C)C2=O)[C@@]2(C)CCCC(C)(C)[C@H]12`: the half-maximal inhibitory concentration (IC50) in experiment [1] amounted to 3.6 µM; in experiment [2], 6.5 µM; in experiment [3] it was 3.5 µM; in experiment [4], 3.4 µM; in experiment [5], 5.6 µM.

Consider `C/C(=C\COC(=O)c1ccccc1)C[C@@H](O)[C@@]1(C)[C@H](C)CC=C2[C@@H]1CCCC2(C)C`, for which the IC50 in experiment [1], in experiment [2], in experiment [3], in experiment [4] and in experiment [5] was above 30 µM in each case.

On to `CC(=O)O[C@H]1C2=C(C(=O)C(OC(=O)c3ccc([N+](=O)[O-])cc3)=C(C(C)C)C2=O)[C@@]2(C)CCCC(C)(C)[C@@H]2[C@@H]1O`, for which the IC50 in experiment [1] stood at 5.7 µM; in experiment [2], 11.4 µM; in experiment [3] it was 10 µM; in experiment [4], 1.1 µM; in experiment [5], 8.4 µM.

Take `CC(=O)OC1=C(C(C)C)C(=O)C2=C(C1=O)[C@@]1(C)CCCC(C)(C)[C@@H]1[C@H](OC(C)=O)[C@H]2OC(C)=O`: the concentration for half-maximal inhibition (IC50) came to 8.1 µM in experiment [1]; 5.9 µM in experiment [2]; 3 µM in experiment [3]; 6.4 µM in experiment [4]; 9 µM in experiment [5].

On to `CC(=O)O[C@H](C/C(C)=C/CO)[C@@]1(C)[C@H](C)CC=C2[C@@H]1CCCC2(C)C`, for which the half-maximal inhibitory concentration (IC50) in experiment [1], in experiment [2], in experiment [3], in experiment [4] and in experiment [5] was above 30 µM in each case.

Turning to `CCO[C@@H]1C[C@H]2C(C)(C)CCC[C@]2(C)C2=C1C(=O)C(C(C)C)=C(O)C2=O`, the IC50 in experiment [1], in experiment [2], in experiment [3], in experiment [4] and in experiment [5] was above 30 µM in each case.

Consider `CCCC(=O)OC/C=C(\C)C[C@@H](O)[C@@]1(C)[C@H](C)CC=C2[C@@H]1CCCC2(C)C`, for which the 50% inhibitory concentration (IC50) in experiment [1], in experiment [2], in experiment [3], in experiment [4] and in experiment [5] was above 30 µM throughout.

On to `COc1ccc(C(=O)OC/C=C(\C)C[C@@H](O)[C@@]2(C)[C@H](C)CC=C3[C@@H]2CCCC3(C)C)cc1`, for which the IC50 in experiment [1], in experiment [2], in experiment [3], in experiment [4] and in experiment [5] was above 30 µM throughout.

Take `CC(=O)OC1=C2C(C)(C)CCC[C@]2(C)c2c(cc(C(C)C)c(OC(C)=O)c2OC(C)=O)C1=O`: the 50% inhibitory concentration (IC50) is 9.9 µM in experiment [1]; above 30 µM in experiment [2]; 4.6 µM in experiment [3]; 4.6 µM in experiment [4]; 4.1 µM in experiment [5].

For `COc1cc([C@@H]2c3cc4c(cc3[C@@H](O[C@@H]3O[C@@H]5CO[C@@H](C)O[C@H]5[C@H](O)[C@H]3O)[C@H]3COC(=O)[C@H]23)OCO4)cc(OC)c1O` [ETOPOSIDE], the half-inhibitory concentration (IC50) in experiment [4] stood at 1.4 µM; in experiment [5], 0.5 µM.

`C[C@H]1Cc2c(O)c3c(c(O)c2O1)[C@@]1(C)CCC(=O)C(C)(C)C1=C(O)C3=O` [TEUVINCENONE A]: the IC50 in experiment [1] was above 30 µM; in experiment [2], above 30 µM; in experiment [3] it was 2.7 µM; in experiment [4], 1.5 µM; in experiment [5], 3.5 µM.

Consider `CCC(=O)O[C@@H]1[C@@H](OC(C)=O)C2=C(C(=O)C(O)=C(C(C)C)C2=O)[C@@]2(C)CCCC(C)(C)[C@H]12`, for which the IC50 in experiment [1] amounted to 9 µM; in experiment [2], 17.1 µM; in experiment [3] it was 6.3 µM; in experiment [4], 7 µM; in experiment [5], 11.8 µM.

Consider `CC(=O)O[C@H]1C2=C(C(=O)C(OC(=O)c3ccc(Cl)cc3)=C(C(C)C)C2=O)[C@@]2(C)CCCC(C)(C)[C@@H]2[C@@H]1OC(=O)c1ccc(Cl)cc1`, for which the IC50 in experiment [1] was above 30 µM; in experiment [2] it was above 30 µM; in experiment [3], above 30 µM; in experiment [4] it was 5.6 µM; in experiment [5] it was 5.7 µM.

Regarding `C/C(=C\CO)C[C@@H](O)[C@@]1(C)[C@H](C)CC=C2[C@@H]1CCCC2(C)C`, the IC50 in experiment [1], in experiment [2], in experiment [3], in experiment [4] and in experiment [5] was above 30 µM in each case.

Regarding `CC(=O)O[C@H](C/C(C)=C/C(=O)O)[C@@]1(C)[C@H](C)CC=C2[C@@H]1CCCC2(C)C`, the half-inhibitory concentration (IC50) in experiment [1], in experiment [2], in experiment [3], in experiment [4] and in experiment [5] was above 30 µM each time.

Turning to `CC(=O)O[C@@H]1[C@@H](OC(C)=O)C2=C(C(=O)C(O)=C(C(C)C)C2=O)[C@@]2(C)CCCC(C)(C)[C@H]12`, the half-inhibitory concentration (IC50) in experiment [1] came to 16.2 µM; in experiment [2] it was 23.3 µM; in experiment [3], 5.4 µM; in experiment [4] it was 12.1 µM; in experiment [5], 15.9 µM.

As for `CC(C)c1c(O)c(O)c2c(c1O)C(=O)C(O)=C1C(C)(C)CCC[C@@]12C`, the IC50 in experiment [1] worked out at 10 µM; in experiment [2] it was 27.5 µM; in experiment [3] it was 8.8 µM; in experiment [4], 4.3 µM; in experiment [5] it was 4.1 µM.

As to `COC(=O)/C=C(\C)C[C@@H](OC(C)=O)[C@@]1(C)[C@H](C)CC=C2[C@@H]1CCCC2(C)C`, the IC50 in experiment [1], in experiment [2], in experiment [3], in experiment [4] and in experiment [5] was above 30 µM throughout.

Regarding `CCC(=O)OC1=C(C(C)C)C(=O)C2=C(C1=O)[C@@]1(C)CCCC(C)(C)[C@@H]1[C@H](OC(=O)CC)[C@H]2OC(C)=O`, the half-maximal inhibitory concentration (IC50) in experiment [1] was found to be 27.4 µM; in experiment [2] it was 28.3 µM; in experiment [3] it was 10.8 µM; in experiment [4], 3.9 µM; in experiment [5], 4.7 µM.

As to `CC(=O)O[C@H]1C2=C(C(=O)C(O)=C(C(C)C)C2=O)[C@@]2(C)CCCC(C)(C)[C@@H]2[C@@H]1OC(=O)c1ccc([N+](=O)[O-])cc1`, the IC50 amounted to 6.7 µM in experiment [1]; 9.1 µM in experiment [2]; 1.5 µM in experiment [3]; 1.4 µM in experiment [4]; 3.8 µM in experiment [5].

For the molecule `CC(C)C1=C(O)C(=O)C2=C(CC[C@H]3C(C)(C)CCC[C@]23C)C1=O` [ROYLEANONE], the IC50 in experiment [1] was above 30 µM; in experiment [2] it was above 30 µM; in experiment [3], 13.6 µM; in experiment [4], above 30 µM; in experiment [5], above 30 µM.

On to `COc1c(O)c2c(c(O)c1C(C)C)C(=O)C[C@H]1C(C)(C)CCC[C@]21C` [INUROYLEANOL], for which the IC50 in experiment [1] is above 30 µM; in experiment [2], above 30 µM; in experiment [3] it was above 30 µM; in experiment [4], 11.1 µM; in experiment [5] it was 20.8 µM.

Usually IC50 stands for the concentration that gives 50% inhibition.
